Calls of active or inactive are those of the source. The rule behind the calls is not given here.
Tests used:
[1] = Cytotoxicity against mouse Hepa 1c1c7 cells assessed as cell viability at 1 uM after 24 hrs by MTT assay; type: functional; conditions: Hepa-1c1c7, 24 h, read-out: Activity
Method in brief: (§1)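 Hepa 1c1c7 murine hepatoma cells exposed for 24 h to compound from DMSO stock, serially diluted to final […], with DMSO ≤1% final. MTT then added for 3 h, cells lysed, and formazan read at 590 nm. Blank-subtracted absorbance expressed as % of untreated control wells. Mean of at least three independent determinations.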

Hepa 1c1c7 [2] = assay: Induction of quinone reductase activity in mouse Hepa 1c1c7 cells at 1 uM after 24 hrs relative to control; type: cell-based
Method in brief: (§2)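 Cells seeded at 10⁴/well and grown 24 h in α-MEM with 10% FCS, 5% CO₂, 37 °C. They were then exposed 24 h to compound (DMSO ≤0.5% final), using the same concentration as the viability test. Lysis used digitonin/EDTA. MTT-coupled menadione reduction mix was added (Tris pH 7.4, FAD, G6P, NADP, G6PDH). Reaction stopped after 5 min with dicoumarol and read at 590 nm. Result is blank-corrected treated/control (0.5% DMSO) ratio, mean ± SD, n = 3. Lines 12-14 used the c1 mutant, which lacks CYP1A1-dependent AHH activity.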

[3] = Cytotoxicity against mouse Hepa 1c1c7 cells assessed as cell viability at 12.5 uM after 24 hrs by MTT assay; type: functional; conditions: Hepa-1c1c7, 24 h, read-out: Activity; method in brief: as §1
Hepa 1c1c7 [4] = assay: Induction of quinone reductase activity in mouse Hepa 1c1c7 cells at 12.5 uM after 24 hrs relative to control; type: cell-based; method in brief: as §2
Hepa 1c1c7c1 [5] = assay: Induction of quinone reductase in mouse mutant Hepa 1c1c7c1 cells at 12.5 uM after 24 hrs relative to control; type: cell-based; method in brief: as §2
Hepa 1c1c7 [6] = assay: Induction of quinone reductase activity in mouse Hepa 1c1c7 cells assessed as concentration required to double the enzyme activity; type: cell-based
Method in brief: (§3)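 Hepa 1c1c7 wild-type or AHH-deficient c1 mutant cells, 10⁴ per well, grown for 24 h in α-MEM with 10% FCS at 37 °C and 5% CO₂, then exposed to compound from DMSO stock (final DMSO ≤0.5%) for 24 h. Cells were digitonin/EDTA-lysed and given an NADP/G6P-regenerating mix with FAD, MTT and menadione for 5 min. The reaction was stopped with dicoumarol and read at 590 nm; CD is the concentration doubling QR activity versus the DMSO control.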

Hepa 1c1c7c1 [7] = assay: Induction of quinone reductase activity in mouse mutant Hepa 1c1c7c1 cells assessed as concentration required to double the enzyme activity; type: cell-based; method in brief: as §3
[8] = ABTS radical scavenging activity assessed as trolox equivalent antioxidant capacity; type: functional
Method in brief: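 ABTS radical cation diluted in PBS pH 7.4 to absorbance 0.700 (±0.02) at 734 nm, 25 °C. Compound added from ethanol stock. Absorbance decrease read at 1, 3 and 5 min. Percent reduction at 5 min plotted against concentration ([…] as printed); slope divided by Trolox slope gives TEAC. Run at least three times on separate occasions.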

[9] = Cytotoxicity against mouse Hepa 1c1c7 cells assessed as cell viability at 5 uM after 24 hrs by MTT assay; type: functional; conditions: Hepa-1c1c7, 24 h, read-out: Activity; method in brief: as §1
Hepa 1c1c7 [10] = assay: Induction of quinone reductase activity in mouse Hepa 1c1c7 cells at 5 uM after 24 hrs relative to control; type: cell-based; method in brief: as §2
[11] = Cytotoxicity against mouse Hepa 1c1c7 cells assessed as cell viability at 25 uM after 24 hrs by MTT assay; type: functional; conditions: Hepa-1c1c7, 24 h, read-out: Activity; method in brief: as §1
Hepa 1c1c7 [12] = assay: Induction of quinone reductase activity in mouse Hepa 1c1c7 cells at 25 uM after 24 hrs relative to control; type: cell-based; method in brief: as §2
[13] = Cytotoxicity against mouse Hepa 1c1c7 cells assessed as cell viability at 6.3 uM after 24 hrs by MTT assay; type: functional; conditions: Hepa-1c1c7, 24 h, read-out: Activity; method in brief: as §1
Hepa 1c1c7 [14] = assay: Induction of quinone reductase activity in mouse Hepa 1c1c7 cells at 6.3 uM after 24 hrs relative to control; type: cell-based; method in brief: as §2

Structure (SMILES)	viability at 1 µM [1] [%]	Activity (Hepa 1c1c7 [2])	viability at 12.5 µM [3] [%]	Activity (Hepa 1c1c7 [4])	other results
COc1ccc(/C=C\c2cc(OC)c(OC)c(OC)c2)cc1	88	< 1	–	–	–
COc1ccc(/C=C/c2cccc(OC)c2)cc1	–	–	90	1.44	fold induction (Hepa 1c1c7c1 [5]): < 1
COc1ccc(/C=C\c2ccc(OC)cc2)cc1	–	–	64	1.06	–
O=c1cc(-c2ccccc2)oc2ccc3ccccc3c12	–	–	–	–	Activity (Hepa 1c1c7 [6]): 0.028 µM; Activity (Hepa 1c1c7c1 [7]): inactive
COc1ccc(/C=C\c2cccc(OC)c2)cc1	92	< 1	–	–	–
COc1ccc(/C=C/c2ccc(OC)c(O)c2)cc1	–	–	77	1.33	Activity [8]: 1.29
COc1ccc(/C=C/c2c(OC)cccc2OC)cc1	–	–	90	1.92	Activity (Hepa 1c1c7c1 [5]): 1.05 µM
COc1ccc(/C=C\c2ccc(OC)c(OC)c2)cc1 [7Z-3,4,4'-TRIMETHOXYSTILBENE]	86	< 1	–	–	–
COc1ccc(/C=C\c2cccc(O)c2)cc1	–	–	–	–	Activity [8]: 1.04; viability at 5 µM [9]: 90%; Activity (Hepa 1c1c7 [10]): < 1
COc1ccc(/C=C/c2cccc(O)c2)cc1	–	–	81	1.08	Activity [8]: 1.11
COc1ccc(/C=C/c2ccc(OC)cc2OC)cc1	–	–	58	1.18	–
COc1ccc(/C=C\c2ccc(OC)c(O)c2)cc1	–	–	–	–	Activity [8]: 1.11; viability at 5 µM [9]: 75%; Activity (Hepa 1c1c7 [10]): < 1
Oc1cc(O)cc(/C=C/c2ccccc2)c1 [PINOSYLVIN]	–	–	61	1.07	Activity [8]: 2.04
COc1ccc(/C=C/c2cc(OC)cc(OC)c2)cc1 [TRISMETHOXYRESVERATROL]	94	< 1	–	–	–
COc1ccc(/C=C/c2ccccc2O)cc1 [2-hydroxy-4'-methoxystilbene]	–	–	80	1.13	–
COc1ccc(/C=C\c2ccccc2OC)cc1	56	< 1	–	–	–
COc1ccc(/C=C\c2cc(OC)cc(OC)c2)cc1 [8Z-3,4',5-TRIMETHOXYSTILBENE]	82	< 1	–	–	–
COc1ccc(/C=C/c2ccc(OC)c(OC)c2)cc1	100	< 1	–	–	–
COc1ccc(/C=C/c2cc(O)cc(O)c2)cc1 [RESVERATROL 4'-METHYL ETHER]	–	–	87	1.14	Activity [8]: 2.49
COc1ccc(/C=C\c2cc(O)cc(O)c2)cc1	–	–	96	1.04	Activity [8]: 1.86
Oc1ccc(/C=C/c2cc(O)cc(O)c2)cc1 [RESVERATROL]	–	–	80	1.24	Activity [8]: 2.74; fold induction (Hepa 1c1c7c1 [5]): 1.16; viability at 25 µM [11]: 55%; Activity (Hepa 1c1c7 [12]): 1.5
COc1ccc(/C=C/c2ccc(OC)cc2)cc1	–	–	67	1.14	–
C[S+]([O-])CCCCN=C=S (stereo unspecified)	–	–	–	–	Activity (Hepa 1c1c7 [6]): 0.26 µM; Activity (Hepa 1c1c7c1 [7]): 0.28 µM
COc1ccccc1/C=C/c1ccccc1OC	–	–	82	1.81	fold induction (Hepa 1c1c7c1 [5]): < 1
COc1ccc(/C=C/c2ccccc2OC)cc1	–	–	58	2.04	viability at 6.3 µM [13]: 73%; Activity (Hepa 1c1c7 [14]): 1.8; fold induction (Hepa 1c1c7c1 [5]): 1.14
COc1ccc(/C=C/c2cc(OC)c(OC)c(OC)c2)cc1	86	< 1	–	–	–
COc1ccc(/C=C\c2ccc(OC)cc2OC)cc1	85	< 1	–	–	–

From ChEMBL document CHEMBL1147212, “Quinone reductase induction activity of methoxylated analogues of resveratrol” (2007)
